Most compounds without a hit are left out; they make up all but 1.8% or so of the library.
Wee1 degr inh – human Wee1 degradation inhibition, primary screen | P30291 | HeLa Luc-Wee1K328M stability, luciferase luminescence; 100% = proteasome inhibitor MG132 effect | reporter increase, % at 5 µM | 1.2% of 220,000 active;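 active = activation above the mean of all tested compounds plus 3 SD, set per screening run, cut at about 8.8% in these data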;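 also: cells exposed to compound for 20 h before luminescence read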
FXIa inh 1536 – blocks human coagulation factor XIa protease activity; purified FXIa, Boc-Glu-Ala-Arg-AMC fluorogenic substrate; inhibition, % at 5 µM; 0.14% of 220,000 active; AID 798;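 active = inhibition of at least 40%; inactive = inhibition below 40%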;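 also: fluorescence of freed AMC excited at 355 nm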
KLK5 inh – kallikrein 5 (human) inhibition. Q9Y337. recombinant hK5, fluorogenic AMC substrate cleavage. inhibition, % at 5 µM. 0.59% of 210,000 active. AID 873;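 active = inhibition of 40% or more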
Target sequence (Q9Y337 67-293 limits assumed): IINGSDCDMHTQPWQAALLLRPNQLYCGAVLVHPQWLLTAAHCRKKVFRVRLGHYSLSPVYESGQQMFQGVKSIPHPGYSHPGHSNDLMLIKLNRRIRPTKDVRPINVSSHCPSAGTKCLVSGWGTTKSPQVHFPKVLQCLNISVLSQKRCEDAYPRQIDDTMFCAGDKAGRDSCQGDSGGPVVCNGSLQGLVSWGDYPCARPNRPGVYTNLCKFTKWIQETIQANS
Thrombin inh – thrombin (human) inhibition. 0.26% of 220,000 active. alpha-thrombin, Boc-VPR-AMC fluorogenic substrate cleavage. inhibition, % at 5 µM. P00734;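 active = inhibition at or above 40%; inactive = inhibition below 40%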
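Material: human alpha-thrombin protein. Incubation: reaction at ambient temperature. Technique: fluorescence of released AMC, ex 355 nm, em 460 nm. Control set: no-compound enzyme wells and no-enzyme blanks. Also added: Boc-VPR-AMC substrate, 15 µM final. Buffer or medium: pH 7.5 Tris (50 mM) with NaCl 150 mM, Tween 20 0.05%.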
FXIIa inh 1536 – blocks human coagulation factor XIIa protease activity | purified FXIIa, Boc-QGR-AMC fluorogenic substrate, 2 h | inhibition, % at 5 µM | P00748 | 0.3% of 220,000 active; in the data active = inhibition above about 40%
Platelet DG rel – modulates dense granule release in human platelets | human platelet-rich plasma, SFLLRN dense granule ATP release, luminescence | inhibition, %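 (compounds screened at 7.5 µM in platelet-rich plasma)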 | 0.22% of 300,000 active | AID 1663;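 active = mean replicate score, as percent of positive control, at or above 50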
Each line names hits and unclear results; the compound was inactive in the other large screens; ! = not active in a repeat.

N/C(=N\OC(=O)c1ccccc1)c1ccn[nH]1	none (no result: Wee1 degr inh, FXIa inh 1536, KLK5 inh, Thrombin inh, FXIIa inh 1536)
CCCCNC(=O)C1CCCN(S(=O)(=O)c2c(C)noc2/C=C/c2cccs2)C1 (stereo not drawn)	none
COc1cccc2nc3cc(C)c(C)cc3nc12	Platelet DG rel 70.1
CN(Cc1ccccc1)C(=O)CC(c1ccccc1)c1cc(Cl)ccc1O (stereo not drawn)	none
O=C(/C=C/c1ccccc1)C1C(=O)c2ccccc2C1=O	Wee1 degr inh 10.1
O=C(NN1CCN(Cc2ccccc2)CC1)c1ccc(Cl)cc1	none
O=C1CC(Sc2nnnn2-c2ccccc2)C(=O)N1c1cccc(Cl)c1 (stereo not drawn)	Platelet DG rel 55
CCn1cc(C(=O)NCCc2ccccc2)c(=O)c2cc(S(=O)(=O)N3CCCC3)ccc21	Wee1 degr inh 9.4
COc1ccc(C(=O)NNC2=CC(=O)CC(C)(C)C2)cc1	KLK5 inh 49.3
O=C(Nc1ccc2c(c1)OCCO2)c1ccco1	none
O=C1NC(=Nc2ccc(Cl)cc2)SC1Cc1cc(Cl)ccc1Cl (stereo not drawn)	Wee1 degr inh 9.0
CN1CCCN(S(=O)(=O)c2cccc(C#N)c2)CC1	none (no result: Wee1 degr inh, FXIa inh 1536, KLK5 inh, Thrombin inh, FXIIa inh 1536)
CS(=O)(=O)N(CC(=O)Nc1ccc(F)c(F)c1)c1cccc([N+](=O)[O-])c1	none
Cc1nnc2n(CCc3ccccc3)c(=O)c3c4c(sc3n12)CCCC4	Wee1 degr inh 9.3 (no result: FXIa inh 1536, KLK5 inh, Thrombin inh, FXIIa inh 1536, Platelet DG rel)
COc1ccc(/C=N/Nc2nncc3ccccc23)c(OC)c1	Wee1 degr inh 8.9
O=C(Nc1nnc(-c2cccs2)o1)c1cc(-c2ccccc2)nc2ccccc12	Wee1 degr inh 9.5
COCCNC(=O)C(=O)NNS(=O)(=O)c1ccc2ccccc2c1	none
COc1ccc(N(C(C)C(=O)NN=C2CCCCCCC2)S(C)(=O)=O)cc1 (stereo not drawn)	none
O=C(Nc1c(C(=O)O)oc2ccc(Br)cc12)c1ccccc1	Wee1 degr inh 13
Cc1nc2cc(Cl)c(Cl)cc2n1CCCO	Wee1 degr inh 10.1
CCN(CC)CCCN1C(=O)CSC1c1ccc2c(c1)OCO2 (stereo not drawn)	KLK5 inh 51.8
O=C1CSC(c2ccccn2)N1c1ccc(F)cc1F (stereo not drawn)	Wee1 degr inh 9.9 (no result: KLK5 inh)
CCSc1nc2c(c(=O)[nH]1)C(C(C)C)C(C#N)=C(N)O2 (stereo not drawn)	Wee1 degr inh 9.1
CC(C)(CO)NCC(O)COc1ccc2c(c1)CCC2 (stereo not drawn)	Platelet DG rel 50.6
CC(=O)OCC(=O)[C@@]12OC(C)(C)O[C@@H]1C[C@H]1[C@@H]3C[C@H](F)C4=CC(=O)C=C[C@]4(C)[C@@]3(F)[C@@H](O)C[C@@]12C	Wee1 degr inh 10.8 (no result: Thrombin inh)
CC(NC(=S)NC1CCC(C(C)(C)C)CC1)c1ccccc1 (stereo not drawn)	none (no result: Wee1 degr inh, FXIa inh 1536, KLK5 inh, Thrombin inh, FXIIa inh 1536)
O=C(Nc1ccc2c(c1)CCC2)c1c(F)cccc1Cl	Wee1 degr inh 8.9
COc1ccccc1NC(=O)c1sc2ncn(Cc3ccc(C)cc3)c(=O)c2c1C	Thrombin inh 99
Nc1nc(CSC(=S)N2CCCCC2)nc(Nc2ccccc2)n1	KLK5 inh 66.8
CCC(=O)N1c2ccccc2NC2=C(C(=O)CCC2)C1c1ccc(N(C)C)cc1 (stereo not drawn)	KLK5 inh 43.2
COC(=O)c1[nH]c2cccc(OC)c2c1NC(=O)CN1CCN(c2cccc(OC)c2)C(C)C1 (stereo not drawn)	KLK5 inh 125.2
O=C(c1ccccc1)N1CCN(c2ncnc3sc4c(c23)CCC4)CC1	none
O=C(NCc1cccnc1)C(=O)N/N=C/c1ccc([N+](=O)[O-])cc1	none
O=C1NC(=O)C2(COC(c3cccc([N+](=O)[O-])c3)OC2)S1 (stereo not drawn)	none
CCc1noc(C)c1C(=O)N1CCN(S(=O)(=O)c2ccc(Cl)s2)CC1	none (no result: Wee1 degr inh, FXIa inh 1536, KLK5 inh, Thrombin inh, FXIIa inh 1536)
CCCc1cc(=O)oc2cc(OCC(=O)N3CCc4ccccc43)ccc12	Platelet DG rel 74.4
O=C(NC(=O)c1ccccc1)Nc1ccccn1	Platelet DG rel 81.6 (no result: Wee1 degr inh, FXIa inh 1536, KLK5 inh, Thrombin inh, FXIIa inh 1536)
COCCNC(=O)c1cn(C)c2ccc(S(=O)(=O)N3CCCC3)cc2c1=O	none (no result: Wee1 degr inh, FXIa inh 1536, KLK5 inh, Thrombin inh, FXIIa inh 1536)
O=C(CSc1nnc(Cc2ccccc2)o1)Nc1ccc2c(c1)OCO2	none
Cn1c(CCN2CCOCC2)nc2cc(NC(=O)COc3ccccc3)ccc21	Wee1 degr inh 9.1
CCN(c1ccccc1)S(=O)(=O)c1ccc(OC)c(NC(=O)CCc2nc3ccccc3c(=O)[nH]2)c1	none (no result: Wee1 degr inh, FXIa inh 1536, KLK5 inh, Thrombin inh, FXIIa inh 1536)
NC(=O)c1c(NC(=O)C2CCCO2)sc2c1CCC2 (stereo not drawn)	FXIIa inh 1536 50.4
COc1ccc(Cl)c(S(=O)(=O)N2CCCC2)c1	KLK5 inh 67.9
Nc1c(C(=O)Nc2ccccc2F)sc2nc(-c3cccnc3)ccc12	none
Cc1ccc(N=Nc2cc(C)ccc2O)c(C)c1	none (no result: Wee1 degr inh, FXIa inh 1536, KLK5 inh, Thrombin inh, FXIIa inh 1536)
CCOc1cc(S(=O)(=O)N2CCCCC2)ccc1Cl	KLK5 inh 59.7, Thrombin inh 104.4
COc1ccccc1-c1cc(C(F)(F)F)nc(S(=O)(=O)CCCC(=O)N2CCOCC2)n1	none
CCOC(=O)Cc1csc(NC(=O)CC(C)(C)CC(=O)O)n1	FXIa inh 1536 59.1, KLK5 inh 50.0
CCCOc1ccc(OCCNC2CCCC2)cc1	KLK5 inh 74.3
COc1ccc(C(=O)Cn2nc(CNc3ccc(Br)cc3)[n+]3c2CCCCC3)cc1	none
S=C(NC1CCCCC1)N1CCCCC1	none
CCCCNc1nc(=S)n(-c2ccccc2)c(C)c1C(C)=O	none
CCN(CC)S(=O)(=O)c1ccc2c(c1)c(=O)c(C(=O)NCc1cccs1)cn2C	Thrombin inh 64
COc1ccccc1OCCNC(=O)C(CCSC)NS(=O)(=O)c1ccccc1F (stereo not drawn)	none (no result: Wee1 degr inh, FXIa inh 1536, KLK5 inh, Thrombin inh, FXIIa inh 1536)
Nc1c(C(=O)Nc2ccc(Cl)c(Cl)c2)sc2nc(-c3cccnc3)ccc12	KLK5 inh 48.5
CCC(=O)N1CCc2cc(S(=O)(=O)N3CCN(c4cc(C)ccc4C)CC3)ccc21	none (no result: Wee1 degr inh, FXIa inh 1536, KLK5 inh, Thrombin inh, FXIIa inh 1536)
CC(NC(=O)CCc1nnc(-c2ccccc2)o1)c1ccccc1 (stereo not drawn)	none
COc1ccccc1N(CC(=O)NC1CCCCC1)S(=O)(=O)c1cccs1	Wee1 degr inh 9.9
CC(C)C(C)NC(=O)COC(=O)/C=C/c1ccc(S(=O)(=O)N2CCc3ccccc32)cc1 (stereo not drawn)	none
CCOC(=O)N1CCN(Cc2nc3c(c(=O)n(C)c(=O)n3C)n2Cc2cccc(C)c2)CC1	none
Clc1ccc(/C=C/c2nc3ccccc3[nH]2)cc1	Platelet DG rel 78
COc1ccc(N2CCN(C(=O)c3ccc4c(=O)n5c(nc4c3)CCCCC5)CC2)cc1	none (no result: Wee1 degr inh, FXIa inh 1536, KLK5 inh, Thrombin inh, FXIIa inh 1536)
Nc1nc(SCC(=O)Nc2ccc(OCc3ccccc3)cc2)n[nH]1	KLK5 inh 44.2
Cc1cccc(CN2CCC(n3nccc3NC(=O)CCCc3ccccc3)CC2)n1	none (no result: Wee1 degr inh, FXIa inh 1536, KLK5 inh, Thrombin inh, FXIIa inh 1536)
CCOC(=O)C1(Cc2cccc(F)c2)CCN(CCCn2cccn2)CC1	none
COc1cccc(-n2c(SCC(=O)N3CCCC3)nc3c([nH]c4ccccc43)c2=O)c1	none (no result: FXIa inh 1536, KLK5 inh, Thrombin inh, FXIIa inh 1536, Platelet DG rel)
O=C(C1CCC(=O)N(C2CCCC2)C1)N1CCN(Cc2cccc(Cl)c2)CC1 (stereo not drawn)	none (no result: Wee1 degr inh, FXIa inh 1536, KLK5 inh, Thrombin inh, FXIIa inh 1536)
COc1cc(/C=N/n2cnnc2)ccc1OC(=O)c1cccnc1	FXIIa inh 1536 42.3
